pIC50: −log10 of the molar value.
Legend:
[1] = molecular target: T1, Prostaglandin G/H synthase 1 (Ovis aries, UniProt P05979); assay: Inhibition of ovine COX1 using ADHP as substrate after 20 mins by fluorescence assay
T1 sequence (P05979 whole entry): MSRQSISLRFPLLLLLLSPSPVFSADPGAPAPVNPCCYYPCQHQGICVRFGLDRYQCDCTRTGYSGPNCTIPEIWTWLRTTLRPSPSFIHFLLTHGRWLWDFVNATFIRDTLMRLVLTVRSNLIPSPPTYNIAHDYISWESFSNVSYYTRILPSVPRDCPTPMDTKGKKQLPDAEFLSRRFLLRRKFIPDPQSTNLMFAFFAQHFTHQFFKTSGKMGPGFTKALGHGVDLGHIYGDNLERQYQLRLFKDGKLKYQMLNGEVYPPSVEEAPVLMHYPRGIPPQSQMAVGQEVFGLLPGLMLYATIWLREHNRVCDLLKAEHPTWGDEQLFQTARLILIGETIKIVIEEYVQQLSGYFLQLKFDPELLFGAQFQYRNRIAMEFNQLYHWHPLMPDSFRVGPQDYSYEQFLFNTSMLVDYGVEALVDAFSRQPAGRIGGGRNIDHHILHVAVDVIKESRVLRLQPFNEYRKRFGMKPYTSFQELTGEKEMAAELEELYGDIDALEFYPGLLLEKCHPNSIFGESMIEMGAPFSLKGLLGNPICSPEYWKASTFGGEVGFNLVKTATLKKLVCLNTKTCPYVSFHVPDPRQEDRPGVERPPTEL
Method in brief: (§1)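 Ovine COX-1 or human recombinant COX-2 was preincubated 20 min at room temperature with a range of compound concentrations in 100 mM Tris-HCl pH 8.0, heme and ADHP. Arachidonic acid was then added for 2 min at room temperature, and resorufin fluorescence was read. IC50 came from the dose-response curve (triplicate determinations). Selectivity index = COX-1 IC50/COX-2 IC50.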

Rattus norvegicus [2] = assay: Antiinflammatory activity against albino rat assessed as inhibition of carrageenan-induced paw edema at 0.28 mmol/kg, po administered 30 mins prior to carrageenan challenge measured after 3 hrs relative to control; assay type: functional
Method in brief: (§2)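 Adult male albino rats (120–140 g), in groups of four, were fasted 24 h with water allowed. Compounds were given orally as a suspension in 0.5% w/v CMC in water, and controls received CMC alone. After 30 min, 0.1 mL of 1% carrageenan in saline was injected subplantar into the right hind paw and saline into the left. Paw thickness was measured by caliper. % inhibition = [(VR−VL)control − (VR−VL)treated]/(VR−VL)control; one-way ANOVA.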

[3] = Selectivity index, ratio of IC50 for ovine COX1 to IC50 for human recombinant COX2; method in brief: as §1
Rattus norvegicus [4] = assay: Antiinflammatory activity against albino rat assessed as inhibition of carrageenan-induced paw edema at 0.28 mmol/kg, po administered 30 mins prior to carrageenan challenge measured after 3 hrs relative to indomethacin; assay type: functional; parameters: scale not given: the % may be the effect or the level left
Rattus norvegicus [5] = assay: Antiinflammatory activity against albino rat assessed as inhibition of carrageenan-induced paw edema at 0.28 mmol/kg, po administered 30 mins prior to carrageenan challenge measured after 1 hr relative to control; assay type: functional; method in brief: as §2
Rattus norvegicus [6] = assay: Antiinflammatory activity against albino rat assessed as inhibition of carrageenan-induced paw edema at 0.28 mmol/kg, po administered 30 mins prior to carrageenan challenge measured after 5 hrs relative to control; assay type: functional; method in brief: as §2
Rattus norvegicus [7] = assay: Antiinflammatory activity against albino rat assessed as inhibition of carrageenan-induced paw edema at 0.28 mmol/kg, po administered 30 mins prior to carrageenan challenge measured after 4 hrs relative to control; assay type: functional; method in brief: as §2
Rattus norvegicus [8] = assay: Antiinflammatory activity against albino rat assessed as inhibition of carrageenan-induced paw edema at 0.28 mmol/kg, po administered 30 mins prior to carrageenan challenge measured after 3 hrs relative to celecoxib; assay type: functional; parameters: scale not given: the % may be the effect or the level left
[9] = molecular target: T2, Prostaglandin G/H synthase 2 (Homo sapiens, UniProt P35354); assay: Inhibition of human recombinant COX2 using ADHP as substrate after 20 mins by fluorescence assay; method in brief: as §1
T2 sequence (P35354 whole entry): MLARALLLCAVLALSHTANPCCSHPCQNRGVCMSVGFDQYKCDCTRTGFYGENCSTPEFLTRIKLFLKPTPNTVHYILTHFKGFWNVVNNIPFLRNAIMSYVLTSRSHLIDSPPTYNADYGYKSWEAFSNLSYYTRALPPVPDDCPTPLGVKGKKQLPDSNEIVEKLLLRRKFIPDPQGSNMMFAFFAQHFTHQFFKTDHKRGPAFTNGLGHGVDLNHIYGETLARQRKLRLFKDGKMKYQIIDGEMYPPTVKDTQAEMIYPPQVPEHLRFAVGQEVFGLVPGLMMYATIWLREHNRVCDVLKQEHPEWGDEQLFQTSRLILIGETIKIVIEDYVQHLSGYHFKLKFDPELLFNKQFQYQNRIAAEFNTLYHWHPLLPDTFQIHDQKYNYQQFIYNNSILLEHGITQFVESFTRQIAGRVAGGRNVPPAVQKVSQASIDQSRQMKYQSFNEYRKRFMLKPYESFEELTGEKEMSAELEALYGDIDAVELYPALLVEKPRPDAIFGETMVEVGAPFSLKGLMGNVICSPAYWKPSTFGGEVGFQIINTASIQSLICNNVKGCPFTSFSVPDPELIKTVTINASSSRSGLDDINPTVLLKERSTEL

Rattus norvegicus [10] = assay: Antiinflammatory activity against albino rat assessed as inhibition of carrageenan-induced paw edema at 0.28 mmol/kg, po administered 30 mins prior to carrageenan challenge measured after 2 hrs relative to control; assay type: functional; method in brief: as §2
Rattus norvegicus [11] = assay: Gastric toxicity in rat assessed as ulcer index at 0.28 mmol/kg, po; assay type: organism-based; conditions: in vivo

Row | Structure (SMILES) | pIC50 [1] | inhibition in vivo at 280 µmol/kg (Rattus norvegicus [2]) | Ratio IC50 [3] | Activity (Rattus norvegicus [4]) | inhibition in vivo at 280 µmol/kg (Rattus norvegicus [5]) | inhibition in vivo at 280 µmol/kg (Rattus norvegicus [6]) | inhibition in vivo at 280 µmol/kg (Rattus norvegicus [7]) | Activity (Rattus norvegicus [8]) | pIC50 [9] | inhibition in vivo at 280 µmol/kg (Rattus norvegicus [10]) | UI (Rattus norvegicus [11])
1 | COc1ccc(NC(=O)c2nc(-c3ccccc3)n(-c3ccc(S(N)(=O)=O)cc3)n2)cc1 | < 3.00 | 78% | > 1120 | 99% | 53% | 55% | 73% | 113% | 6.05 | 57% | 2.3
2 | CC(=O)c1ccc(NC(=O)c2nc(-c3ccccc3)n(-c3ccc(S(N)(=O)=O)cc3)n2)cc1 | – | 73% | – | 92% | 53% | 42% | 64% | 106% | – | 68% | 0.5
3 | NC(=O)c1nc(-c2ccccc2)n(-c2ccc(S(N)(=O)=O)cc2)n1 | – | 52% | – | 66% | 43% | 42% | 49% | 75% | – | 48% | 2
4 | Cc1ccc(-c2cc(C(F)(F)F)nn2-c2ccc(S(N)(=O)=O)cc2)cc1 [CELECOXIB] | – | 69% | – | – | 44% | 52% | 59% | 100% | – | 50% | 0.5
5 | NS(=O)(=O)c1ccc(-n2nc(C(=O)Nc3nc4ccccc4s3)nc2-c2ccccc2)cc1 | 3.10 | 54% | 2100 | 68% | 20% | 38% | 44% | 78% | 6.42 | 32% | 1
6 | NNC(=O)c1nc(-c2ccccc2)n(-c2ccc(S(N)(=O)=O)cc2)n1 | – | 60% | – | 76% | 32% | 32% | 45% | 87% | – | 53% | 3
7 | COC(=O)c1nc(-c2ccccc2)n(-c2ccc(S(N)(=O)=O)cc2)n1 | – | 69% | – | 87% | 38% | 46% | 61% | 100% | – | 48% | 3
